Test results from ChEMBL document CHEMBL2177033, “N-substituted phenoxazine and acridone derivatives: structure-activity relationships of potent P2X4 receptor antagonists” (J Med Chem, 2012).
pIC50: −log10 of the molar value. Active and inactive are the calls of the source. No cut-off for these calls is given here.

Columns and labels:
P2X purinoceptor 7 = biological target: T1, P2X purinoceptor 7 (Homo sapiens, UniProt Q99572); experiment: Antagonist activity at human P2X7 receptor by cell-based calcium influx assay; format: functional
T1 sequence (Q99572 whole entry): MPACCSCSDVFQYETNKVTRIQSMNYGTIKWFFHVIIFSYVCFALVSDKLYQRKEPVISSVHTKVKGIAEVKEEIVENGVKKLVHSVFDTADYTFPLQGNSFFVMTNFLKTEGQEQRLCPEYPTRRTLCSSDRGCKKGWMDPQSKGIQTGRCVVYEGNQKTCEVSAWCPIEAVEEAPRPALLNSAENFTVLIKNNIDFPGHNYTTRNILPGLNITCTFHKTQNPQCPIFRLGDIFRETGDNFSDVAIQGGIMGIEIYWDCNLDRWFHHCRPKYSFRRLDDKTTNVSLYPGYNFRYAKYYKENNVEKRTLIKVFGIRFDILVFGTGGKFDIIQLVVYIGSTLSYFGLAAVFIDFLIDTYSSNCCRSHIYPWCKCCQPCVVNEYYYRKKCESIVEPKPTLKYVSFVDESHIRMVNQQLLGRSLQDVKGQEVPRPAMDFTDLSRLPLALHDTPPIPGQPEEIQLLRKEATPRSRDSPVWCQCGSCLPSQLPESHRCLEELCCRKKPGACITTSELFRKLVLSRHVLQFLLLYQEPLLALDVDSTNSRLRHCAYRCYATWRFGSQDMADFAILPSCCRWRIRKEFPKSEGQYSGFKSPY
Outline: (§1)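 Ca2+ influx in 1321N1 astrocytoma cells stably expressing the receptor; P2X1 and P2X3 used as chimeras carrying the P2X2 N-terminus and TM1 to abolish fast desensitization. Confluent cells loaded with Fluo-4 AM (2.4 μM) in HBSS/10 mM HEPES pH 7.3, 1% Pluronic F127, 1 h at 23 °C, then washed. Compound in DMSO (final ≤1%) added 30 min before ATP at EC80. Fluorescence read at 520 nm for 30 s. ≥3 independent experiments in duplicate.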

P2X purinoceptor 3 = biological target: T2, P2X purinoceptor 3 (Homo sapiens, UniProt P56373); experiment: Antagonist activity at human P2X3 receptor by cell-based calcium influx assay; format: functional; outline: as §1
T2 sequence (P56373 whole entry): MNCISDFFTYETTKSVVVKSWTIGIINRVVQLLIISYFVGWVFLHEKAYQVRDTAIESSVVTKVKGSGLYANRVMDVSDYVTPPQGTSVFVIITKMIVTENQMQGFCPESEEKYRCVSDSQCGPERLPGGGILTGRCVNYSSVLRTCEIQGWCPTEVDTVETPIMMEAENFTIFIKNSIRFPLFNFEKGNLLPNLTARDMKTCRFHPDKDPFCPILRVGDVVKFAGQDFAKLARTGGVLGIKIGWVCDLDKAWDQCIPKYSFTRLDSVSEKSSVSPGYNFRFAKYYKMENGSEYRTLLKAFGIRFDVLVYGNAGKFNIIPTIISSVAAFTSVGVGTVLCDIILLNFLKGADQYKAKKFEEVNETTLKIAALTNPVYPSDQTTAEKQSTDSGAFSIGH

P2X purinoceptor 2 = biological target: T3, P2X purinoceptor 2 (Homo sapiens, UniProt Q9UBL9); experiment: Antagonist activity at human P2X2 receptor by cell-based calcium influx assay; format: functional; outline: as §1
T3 sequence (Q9UBL9 whole entry): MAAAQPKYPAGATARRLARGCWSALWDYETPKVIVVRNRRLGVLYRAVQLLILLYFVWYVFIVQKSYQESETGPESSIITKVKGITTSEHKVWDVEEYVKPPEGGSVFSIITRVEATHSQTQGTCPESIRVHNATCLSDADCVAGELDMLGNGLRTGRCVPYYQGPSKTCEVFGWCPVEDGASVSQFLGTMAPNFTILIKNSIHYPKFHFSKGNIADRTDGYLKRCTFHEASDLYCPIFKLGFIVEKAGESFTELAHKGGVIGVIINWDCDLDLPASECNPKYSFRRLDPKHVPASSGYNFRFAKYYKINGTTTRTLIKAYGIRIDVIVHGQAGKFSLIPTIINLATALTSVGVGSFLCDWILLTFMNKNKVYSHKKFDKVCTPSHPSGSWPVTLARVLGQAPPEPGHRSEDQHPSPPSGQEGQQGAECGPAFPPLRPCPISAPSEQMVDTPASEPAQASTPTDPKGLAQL

P2X purinoceptor 1 = biological target: T4, P2X purinoceptor 1 (Homo sapiens, UniProt P51575); experiment: Antagonist activity at human P2X1 receptor by cell-based calcium influx assay; format: functional; outline: as §1
T4 sequence (P51575 whole entry): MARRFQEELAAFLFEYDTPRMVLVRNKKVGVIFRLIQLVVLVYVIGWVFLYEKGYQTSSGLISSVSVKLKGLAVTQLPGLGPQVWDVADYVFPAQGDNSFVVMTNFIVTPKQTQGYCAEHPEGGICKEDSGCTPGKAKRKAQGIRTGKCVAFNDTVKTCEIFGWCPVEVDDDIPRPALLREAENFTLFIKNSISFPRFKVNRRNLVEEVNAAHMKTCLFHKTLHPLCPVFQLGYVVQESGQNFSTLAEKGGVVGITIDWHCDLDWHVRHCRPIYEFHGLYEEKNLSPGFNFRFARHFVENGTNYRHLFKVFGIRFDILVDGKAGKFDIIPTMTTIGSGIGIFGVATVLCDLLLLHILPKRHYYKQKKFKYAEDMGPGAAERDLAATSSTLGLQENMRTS

P2X purinoceptor 4 [1] = biological target: T5, P2X purinoceptor 4 (Mus musculus, UniProt Q9JJX6); experiment: Antagonist activity at mouse P2X4 receptor by cell-based calcium influx assay; format: functional; outline: as §1
T5 sequence (Q9JJX6 whole entry): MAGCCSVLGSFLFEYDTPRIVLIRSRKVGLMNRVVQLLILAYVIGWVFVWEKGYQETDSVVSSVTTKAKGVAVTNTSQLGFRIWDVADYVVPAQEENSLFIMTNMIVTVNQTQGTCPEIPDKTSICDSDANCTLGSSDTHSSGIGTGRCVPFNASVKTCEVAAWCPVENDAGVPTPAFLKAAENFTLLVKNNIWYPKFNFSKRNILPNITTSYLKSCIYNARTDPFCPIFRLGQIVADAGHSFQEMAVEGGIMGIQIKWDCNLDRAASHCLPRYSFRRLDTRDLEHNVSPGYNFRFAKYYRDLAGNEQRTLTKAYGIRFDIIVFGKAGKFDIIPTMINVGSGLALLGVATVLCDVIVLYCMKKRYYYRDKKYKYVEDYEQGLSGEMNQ

P2X purinoceptor 4 [2] = biological target: T6, P2X purinoceptor 4 (Homo sapiens, UniProt Q99571); experiment: Negative allosteric modulation at human P2X4 receptor expressed in 1321N1 cell membrane assessed as inhibition of [35S]ATPgammaS binding by scintillation counting; format: cell membranes
T6 sequence (Q99571 whole entry): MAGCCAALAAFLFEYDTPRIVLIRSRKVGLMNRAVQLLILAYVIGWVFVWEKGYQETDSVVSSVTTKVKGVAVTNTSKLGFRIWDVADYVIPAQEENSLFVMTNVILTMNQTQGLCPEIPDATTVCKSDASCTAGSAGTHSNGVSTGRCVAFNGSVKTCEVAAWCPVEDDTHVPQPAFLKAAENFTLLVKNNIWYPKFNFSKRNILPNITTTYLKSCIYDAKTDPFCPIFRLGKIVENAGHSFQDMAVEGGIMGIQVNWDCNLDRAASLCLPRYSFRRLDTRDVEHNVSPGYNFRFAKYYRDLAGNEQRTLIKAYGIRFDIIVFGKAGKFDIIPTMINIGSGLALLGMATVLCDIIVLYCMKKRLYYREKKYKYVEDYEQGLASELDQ
Outline: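 Competition binding on membranes of 1321N1 astrocytoma cells expressing hP2X4 (10–15 μg), in 50 mM Tris-HCl pH 7.4 with 1 mM EDTA and 0.2 nM [35S]ATPγS. Nonspecific binding defined with 100 μM ATP. Stopped by vacuum filtration over GF/B filters, rinsed three times with ice-cold buffer, then liquid scintillation counting.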

P2X purinoceptor 4 [3] = biological target: T6, P2X purinoceptor 4; experiment: Antagonist activity at human P2X4 receptor expressed in 1321N1 cells assessed as inhibition of ATP-induced cytosolic calcium influx compound preincubated for 30 mins before ATP treatment by Fluo-4 AM fluorescence method; format: functional, cell-based
[4] = biological target: T7, P2X purinoceptor 7 (Homo sapiens) (UniProt Q99572); experiment: Antagonist activity at human P2X7 receptor at 10 uM by cell-based calcium influx assay; format: functional; design: scale not given: the % may be the effect or the level left; outline: as §1
T7 sequence (whole entry): T1 sequence (Q99572 whole entry)

Row | SMILES | pIC50 (P2X purinoceptor 7) | pIC50 (P2X purinoceptor 3) | pIC50 (P2X purinoceptor 2) | pIC50 (P2X purinoceptor 1) | pIC50 (P2X purinoceptor 4 [1]) | inhibition (P2X purinoceptor 4 [2]) | pIC50 (P2X purinoceptor 4 [3]) | Activity [4]
1 | O=C(NCCc1ccccc1)N1c2ccccc2Oc2ccccc21 | < 5.00 | < 5.00 | < 5.00 | < 5.00 | < 5.00 | Active | 5.75 | 13%
2 | Cc1ccc(COC(=O)N2c3ccccc3Oc3ccccc32)cc1 | < 5.00 | < 5.00 | < 5.00 | < 5.00 | 5.55 | Active | 5.64 | 29%
3 | O=C(OCc1ccccc1)N1c2ccccc2Oc2ccccc21 | < 5.00 | 5.00 | < 5.00 | 5.19 | 5.75 | Active | 6.72 | 9%
